Results from ChEMBL document CHEMBL4732104, “Discovery of bardoxolone derivatives as novel orally active necroptosis inhibitors” (Eur J Med Chem, 2021).
The source made the active and inactive calls. The calls are words filed in the database; no cut-off is given here.

Columns and labels:
[1] = system: HT-29; experiment: Anti-necroptotic activity in human HT-29 cells assessed as inhibition of TNFalpha/SM-164/Z-VAD-fmk (TSZ)-induced necroptosis by measuring increase in cell viability measured after 12 hrs by celltiter-glo luminescent cell viability assay; assay type: functional, cell-based; conditions: for EC50: HT-29, 12 h
Summary of the method: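 HT-29 cells pretreated with test agent across a concentration range, then TNF-α (20 ng/mL), Smac mimetic (10 nM) and z-VAD-fmk (20 μM) for 12–16 h. CellTiter-Glo viability. EC50 ± SD from at least three independent experiments.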

[2] = system: L929; experiment: Anti-necroptotic activity in mouse L929 cells assessed as inhibition of TNFalpha/Z-VAD-fmk (TZ)-induced necroptosis by measuring increase in cell viability measured after 12 hrs by celltiter-glo luminescent cell viability assay; assay type: functional, cell-based; conditions: L929, 12 h
Summary of the method: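 Mouse L929 fibroblasts pretreated with test agent, then mouse TNF-α (20 ng/mL) plus z-VAD-fmk (20 μM). Incubation stated as 4 h in table footnote and 12 h in figure legend. CellTiter-Glo viability. EC50 ± SD from at least three independent repeats.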

[3] = system: HT-29; experiment: Anti-necroptotic activity in human HT-29 cells assessed as inhibition of TNFalpha/SM-164/Z-VAD-fmk (TSZ)-induced necroptosis by measuring increase in cell viability at 10 uM measured after 12 hrs by celltiter-glo luminescent cell viability assay; assay type: functional, cell-based
Summary of the method: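 HT-29 cells in DMEM with 10% FBS at 37 °C, 5% CO2. Test agents at 10 μM, then TSZ stimulation for 12 h. Viability read by CellTiter-Glo luminescence.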

[4] = system: Rattus norvegicus; experiment: Neuroprotective activity in middle cerebral artery occlusion-induced Sprague-Dawley rat model of ischemia-reperfusion injury assessed as reduction in cerebral infarct volume at 1 mg/kg by TTC staining based microscopic analysis relative to control; assay type: functional; parameters: scale not given: the % may be the effect or the level left
[5] = system: HT-29; experiment: Anti-necroptotic activity in human HT-29 cells assessed as inhibition of TNFalpha/SM-164/Z-VAD-fmk (TSZ)-induced necroptosis by measuring cell viability at 10 uM preincubated for 30 mins followed by TSZ stimulation and measured after 16 hrs by celltiter-glo luminescent cell viability assay relative to control; assay type: functional; conditions: time 16.5 hrs
Summary of the method: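 HT-29 cells in DMEM with 10% FBS, 37 °C, 5% CO2. Compound pretreatment 30 min, then TNF-α 20 ng/mL, Smac mimetic and z-VAD-fmk 20 μM for 16 h. Viability by CellTiter-Glo luminescence, normalised to untreated control cells.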

[6] = system: HT-29; experiment: Anti-necroptotic activity in human HT-29 cells assessed as inhibition of TNFalpha/SM-164/Z-VAD-fmk (TSZ)-induced necroptosis by measuring reduction in cell swelling at 5 uM preincubated for 30 mins followed by TSZ stimulation and measured after 12 hrs by phase contrast microscopic analysis; assay type: functional, cell-based; conditions: time 12.5 hrs
Summary of the method: (§1)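 HT-29 cells pretreated with DMSO or compound, then stimulated with TNF-α, Smac mimetic and z-VAD-fmk for 12 h. Necrotic morphology (swelling, membrane rupture) viewed by phase contrast microscopy at 200×.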

[7] = system: HT-29; experiment: Anti-necroptotic activity in human HT-29 cells assessed as inhibition of TNFalpha/SM-164/Z-VAD-fmk (TSZ)-induced necroptosis by measuring reduction in plasma membrane rupture at 5 uM preincubated for 30 mins followed by TSZ stimulation and measured after 12 hrs by phase contrast microscopic analysis; assay type: functional, cell-based; conditions: time 12.5 hrs; summary of the method: as §1
[8] = system: HT-29; experiment: Anti-necroptotic activity in human HT-29 cells assessed as inhibition of TNFalpha/cycloheximide/Z-VAD-fmk (TCZ)-induced necroptosis by measuring increase in cell viability measured after 16 hrs by celltiter-glo luminescent cell viability assay; assay type: functional, cell-based
[9] = system: HT-29; experiment: Cytotoxicity against human HT-29 cells assessed as reduction in cell viability at 10 uM by MTT assay; assay type: cell-based; conditions: ht-29, 10 µM
[10] = system: HT-29; experiment: Protection against TNFalpha/SM-164 (TS)-induced apoptosis in human HT-29 cells assessed as increase in cell viability at 0.08 to 10 uM measured after 20 hrs by celltiter-glo luminescent cell viability assay; assay type: functional, cell-based; conditions: dose 0.08-10 µM
Summary of the method: (§2)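 HT-29 apoptosis induced by TNF-α 20 ng/mL plus Smac mimetic (20 h), or by TNF-α plus cycloheximide (24 h), with graded compound concentrations. Viability read by CellTiter-Glo luminescence; means ± S.D. of three independent experiments.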

[11] = system: HT-29; experiment: Protection against TNFalpha/cycloheximide (TC)-induced apoptosis in human HT-29 cells assessed as increase in cell viability at 0.08 to 10 uM measured after 24 hrs by celltiter-glo luminescent cell viability assay; assay type: functional, cell-based; conditions: dose 0.08-10 µM; summary of the method: as §2

Row | Structure (SMILES) | EC50 [1] | EC50 [2] | also measured
1 | CC1(C)CC[C@]2(C(=O)O)CC[C@]3(C)C(=CC[C@@H]4[C@@]5(C)CC[C@H](O)C(C)(C)[C@@H]5CC[C@]43C)[C@@H]2C1 [OLEANOLIC_ACID] | > 10000 nM |  | 
2 | CC1(C)CC[C@]2(C(=O)n3ccnc3)CC[C@]3(C)[C@H](C(=O)C=C4[C@@]5(C)C=C(C#N)C(=O)C(C)(C)[C@@H]5CC[C@]43C)[C@@H]2C1 | 2100 nM | 1460 nM | 
3 | CC1(C)CC[C@]2(C(=O)NCCNC(=O)OC(C)(C)C)CC[C@]3(C)[C@H](C(=O)C=C4[C@@]5(C)C=C(C#N)C(=O)C(C)(C)[C@@H]5CC[C@]43C)[C@@H]2C1 | 2810 nM | 1480 nM | 
4 | COC(=O)[C@]12CCC(C)(C)C[C@H]1[C@H]1C(=O)C=C3[C@@]4(C)C=C(C#N)C(=O)C(C)(C)[C@@H]4CC[C@@]3(C)[C@]1(C)CC2 [BARDOXOLONE METHYL] | 4340 nM | > 10000 nM | 
5 | COC(=O)[C@@]12OC[C@]34[C@H]([C@@H](O)[C@@H]1O)[C@@]1(C)CC(=O)C(O)=C(C)[C@@H]1C[C@H]3OC(=O)[C@H](OC(=O)C=C(C)C)[C@@H]24 |  |  | inhibition [3]: inactive
6 | CC1(C)CC[C@]2(C(=O)N[C@H]3CCCc4ccccc43)CC[C@]3(C)[C@H](C(=O)C=C4[C@@]5(C)C=C(C#N)C(=O)C(C)(C)[C@@H]5CC[C@]43C)[C@@H]2C1 | 1810 nM | 620 nM | 
7 | COC(=O)/C=C/C(=O)OC |  |  | inhibition [3]: inactive
8 | CC1(C)CC[C@]2(C(=O)NC3CCCCC3)CC[C@]3(C)[C@H](C(=O)C=C4[C@@]5(C)C=C(C#N)C(=O)C(C)(C)[C@@H]5CC[C@]43C)[C@@H]2C1 | 1300 nM | > 10000 nM | 
9 | CC1(C)CC[C@]2(C(=O)NCc3ccccc3)CC[C@]3(C)[C@H](C(=O)C=C4[C@@]5(C)C=C(C#N)C(=O)C(C)(C)[C@@H]5CC[C@]43C)[C@@H]2C1 | 1630 nM | 1030 nM | 
10 | COCCOC(=O)C1=C(C)NC(C)=C(C(=O)OC(C)C)C1c1cccc([N+](=O)[O-])c1 (stereo not drawn) [NIMODIPINE] |  |  | Activity [4]: 26.8%
11 | CCNC(=O)[C@]12CCC(C)(C)C[C@H]1[C@H]1C(=O)C=C3[C@@]4(C)C=C(C#N)C(=O)C(C)(C)[C@@H]4CC[C@@]3(C)[C@]1(C)CC2 | 1380 nM | 4150 nM | 
12 | CC1(C)CC[C@]2(C(=O)O)[C@H](O)C[C@]3(C)C(=CC[C@@H]4[C@@]5(C)CC[C@H](O)C(C)(C)[C@@H]5CC[C@]43C)[C@@H]2C1 | > 10000 nM |  | 
13 | CC1(C)CC[C@]2(C(=O)N[C@@H]3CCCc4ccccc43)CC[C@]3(C)[C@H](C(=O)C=C4[C@@]5(C)C=C(C#N)C(=O)C(C)(C)[C@@H]5CC[C@]43C)[C@@H]2C1 | 1910 nM | 820 nM | 
14 | C=CCNC1=C2C[C@@H](C)C[C@H](OC)[C@H](O)[C@@H](C)/C=C(\C)[C@H](OC(N)=O)[C@@H](OC)/C=C\C=C(/C)C(=O)NC(=CC1=O)C2=O |  |  | inhibition [3]: Active
15 | Cc1ccc(Nc2nccc(N(C)c3ccc4c(C)n(C)nc4c3)n2)cc1S(N)(=O)=O [PAZOPANIB] |  |  | Activity [5]: >80%
16 | CC1(C)CC[C@]2(NC(=O)C(C)(F)F)CC[C@]3(C)[C@H](C(=O)C=C4[C@@]5(C)C=C(C#N)C(=O)C(C)(C)[C@@H]5CC[C@]43C)[C@@H]2C1 [OMAVELOXOLONE] | 1410 nM | 5250 nM | 
17 | CC1(C)CC[C@]2(C(=O)n3cnc(-c4ccccn4)c3)CC[C@]3(C)[C@H](C(=O)C=C4[C@@]5(C)C=C(C#N)C(=O)C(C)(C)[C@@H]5CC[C@]43C)[C@@H]2C1 | 290 nM | 610 nM | 
18 | CC1(C)CC[C@]2(C(=O)O)CC[C@]3(C)[C@H](C(=O)C=C4[C@@]5(C)C=C(C#N)C(=O)C(C)(C)[C@@H]5CC[C@]43C)[C@@H]2C1 [BARDOXOLONE] | 1300 nM | > 10000 nM | Activity [5]: >100%; Activity [6]: Active; Activity [7]: Active; inhibition [1]: Dose-dependent effect; inhibition [8]: Dose-dependent effect; Activity [9]: Toxic; Activity [10]: inactive; Activity [11]: inactive
19 | CC(C)c1cc(C(=O)N2Cc3ccc(CN4CCN(C)CC4)cc3C2)c(O)cc1O |  |  | inhibition [3]: Active
